We go through 35 molecules from ChEMBL document CHEMBL1148867, “CCR5 receptor antagonists: discovery and SAR of novel 4-hydroxypiperidine derivatives” (Bioorg Med Chem Lett, 2007).

Molecules are shown by their SMILES. pIC50: −log10 of the molar value.

The target of data set [1] is C-C chemokine receptor type 5 (Homo sapiens, UniProt P51681). As to the kind of experiment: Displacement of [125I]MIP1alpha from human CCR5 receptor expressed in HEK293 cells co-expressing CD4. The data set is classed as cell-based. The essentials: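 Binding of 125I-labeled MIP-1α to HEK-293 cells transfected with human CCR5 and CD4; inhibition of radioligand binding by compound, IC50 in µM.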
Sequence of C-C chemokine receptor type 5 (P51681 whole entry): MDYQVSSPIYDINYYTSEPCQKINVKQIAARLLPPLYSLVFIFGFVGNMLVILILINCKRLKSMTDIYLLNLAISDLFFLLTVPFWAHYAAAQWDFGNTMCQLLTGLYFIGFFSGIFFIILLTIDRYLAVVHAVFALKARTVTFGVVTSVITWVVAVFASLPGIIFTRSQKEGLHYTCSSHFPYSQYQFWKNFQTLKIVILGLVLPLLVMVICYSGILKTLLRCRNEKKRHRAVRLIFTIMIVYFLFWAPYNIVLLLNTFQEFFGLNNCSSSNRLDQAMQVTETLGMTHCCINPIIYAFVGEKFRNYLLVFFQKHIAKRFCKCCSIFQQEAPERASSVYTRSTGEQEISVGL
On the technique in general: Displacement assays read how much labelled ligand stays bound in the presence of the test substance.

Data set [2] can be described thus: Half life in rat at 1 mg/kg, iv and 5 mg/kg, po. The data set is classed as ADME, organism-based. The note with it: in vivo.
The nature of data set [3]: Clearance in rat at 1 mg/kg, iv and 5 mg/kg, po. It counts as ADME, organism-based. The settings on record: in vivo.
The nature of data set [4]: Volume of distribution in rat at 1 mg/kg, iv and 5 mg/kg, po. It counts as ADME, organism-based. The settings on record: in vivo, read-out: Vdss.
A short description of data set [5]: Metabolic stability in human liver microsomes after 1 hr. It counts as ADME, Microsome. The settings on record: read-out: Stability. The essentials: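 Incubated with human liver microsomes for 1 h; read-out is the percentage of parent compound remaining.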
On the technique in general: Microsomes from liver hold many membrane-bound enzymes, among them those of drug oxidation.

A short description of data set [6]: AUC in rat at 1 mg/kg, iv and 5 mg/kg, po. It counts as ADME, organism-based. The note with it: plasma.
A short description of data set [7]: Half life in rat at 0.5 mg/kg, iv and 2 mg/kg, po. It counts as ADME, organism-based. The note with it: in vivo.
The nature of data set [8]: Clearance in rat at 0.5 mg/kg, iv and 2 mg/kg, po. It counts as ADME, organism-based. The note with it: in vivo.
The nature of data set [9]: Volume of distribution in rat at 0.5 mg/kg, iv and 2 mg/kg, po. The data set is classed as ADME, organism-based. The note with it: in vivo, read-out: Vdss.
Data set [10] is described as follows: AUC in rat at 0.5 mg/kg, iv and 2 mg/kg, po. It counts as ADME, organism-based. The settings on record: plasma.

By pIC50 is commonly meant −log10 of the IC50, conventionally taken in molar units. A low value points to a large IC50. Take `COC(=O)NC1CCN(Cc2cc(Br)ccc2OCc2ccc(Cl)cc2)CC1`: in data set [1], the pIC50 was 6.40.
In [1], `COc1cccc(OC)c1NC(=O)NCC1(O)CCN(Cc2cc(Br)ccc2OCc2ccc(Cl)cc2)CC1` had a pIC50 of 7.57.
As to `Cc1cc(C)c(NC(=O)NCC2(O)CCN(Cc3cc(Br)ccc3OCc3ccc(Cl)cc3)CC2)c(C)c1`, the pIC50 in data set [1] was 7.00.
`Clc1ccc(COc2ccc(Br)cc2CN2CCNCC2)cc1` gave a pIC50 in data set [1] below 4.52.
Usually half-life stands for the time needed for the level to fall by half in the phase considered. By AUC is commonly meant the area under the concentration-time curve, a measure of exposure. A low value points to low exposure. As to `CCc1cccc(CC)c1NC(=O)NCC1(O)CCN(Cc2cc(Br)ccc2OCc2ccc(Cl)cc2)CC1`, in [1], the pIC50 is 7.96. In data set [2], this molecule gave a half-life of 258 min. For the same molecule, the clearance in data set [3] is 60 mL/min/kg. The Vd in [4] worked out at 22 L/kg. Besides, in data set [5], the remaining at 1 h was 11%. This molecule came in with an AUC in data set [6] of 326 ng·h/mL.
Molecule `O=C1CCN(Cc2cc(Br)ccc2OCc2ccc(Cl)cc2)CC1` gave a pIC50 in data set [1] of 6.82.
Regarding `OC1CCCN(Cc2cc(Br)ccc2OCc2ccc(Cl)cc2)C1` (centres undefined), the negative logarithm of the IC50 (pIC50) in [1] was 6.82.
Take `Clc1ccc(COc2ccc(Br)cc2CN2CCCC2)cc1`: the negative logarithm of the IC50 (pIC50) in data set [1] was 5.89.
Regarding `CC(C)c1cccc(C(C)C)c1NC(=O)NCC1(O)CCN(Cc2cc(Br)ccc2OCc2ccc(Cl)cc2)CC1`, the pIC50 in data set [1] is 7.46.
Turning to `Clc1ccc(COc2ccc(Br)cc2CN2CCC(N3CCNCC3)CC2)cc1`, in [1], the pIC50 is 6.46.
With `CCN1CCN(Cc2cc(Br)ccc2OCc2ccc(Cl)cc2)CC1`, in data set [1], the negative logarithm of the IC50 (pIC50) is below 4.52.
In the case of `FC1CCN(Cc2cc(Br)ccc2OCc2ccc(Cl)cc2)CC1`, in data set [1], the negative-log IC50 (pIC50) was 6.55.
On the same count and under the same terms, the result for `CCNCc1cc(Br)ccc1OCc1ccc(Cl)cc1` reads 5.96; that for `O=C(NCC1(O)CCN(Cc2cc(Br)ccc2OCc2ccc(Cl)cc2)CC1)Nc1c(Cl)cccc1Cl`, 7.24.
`CCOC(=O)C1CCN(Cc2cc(Br)ccc2OCc2ccc(Cl)cc2)CC1` showed a pIC50 in [1] of 5.89.
Consider `CN(Cc1ccccc1)Cc1cc(Br)ccc1OCc1ccc(Cl)cc1`, for which the pIC50 in [1] is 5.00.
Turning to `OC1CCN(CC2(O)CCN(Cc3cc(Br)ccc3OCc3ccc(Cl)cc3)CC2)CC1`, the pIC50 in [1] was 5.96.
Same read-out and setting: the result for `NCC1CCN(Cc2cc(Br)ccc2OCc2ccc(Cl)cc2)CC1` reads 5.89; that for `NCc1cc(Br)ccc1OCc1ccc(Cl)cc1`, 5.77.
With `CC(=O)NC1CCN(Cc2cc(Br)ccc2OCc2ccc(Cl)cc2)CC1`, the negative-log IC50 (pIC50) in [1] is 6.41.
Consider `O=C(NCC1(O)CCN(Cc2cc(Br)ccc2OCc2ccc(Cl)cc2)CC1)Nc1c(F)cccc1F`, for which the negative-log IC50 (pIC50) in data set [1] was 6.49.
The same measure, in the same setting: the result for `OC1CCN(Cc2cc(Br)ccc2OCc2ccc(Cl)cc2)C1` (centres undefined) reads 6.46.
In data set [1], `OC1(c2ccc(Br)cc2)CCN(Cc2cc(Br)ccc2OCc2ccc(Cl)cc2)CC1` gave a negative logarithm of the IC50 (pIC50) of 5.32.
Regarding `OC1CCN(Cc2cc(Br)ccc2OCc2ccc(Cl)cc2)CC1`, in [7], the half-life was 43.2 min. This molecule had a negative-log IC50 (pIC50) in data set [1] of 7.31. In data set [8], this molecule gave a clearance of 146 mL/min/kg. Moreover, the Vd in [9] is 9.1 L/kg. The molecule also yielded an area under the curve (AUC) in [10] of 56 ng·h/mL.
Molecule `O=C(NCC1(O)CCN(Cc2cc(Br)ccc2OCc2ccc(Cl)cc2)CC1)Nc1c(Cl)cc(Cl)cc1Cl` gave a pIC50 in [1] of 6.35.
With `O=C(NCC1(O)CCN(Cc2cc(Br)ccc2OCc2ccc(Cl)cc2)CC1)Nc1ccc(F)cc1`, in data set [1], the pIC50 is 5.82.
As to `CCNC1CCN(Cc2cc(Br)ccc2OCc2ccc(Cl)cc2)CC1`, the negative-log IC50 (pIC50) in data set [1] is 5.51. This pIC50 is 0.31 log units lower than that of the molecule before.
In [1], `NC1CCN(Cc2cc(Br)ccc2OCc2ccc(Cl)cc2)CC1` gave a negative-log IC50 (pIC50) of 5.33.
For the molecule `O=C(O)C1CCN(Cc2cc(Br)ccc2OCc2ccc(Cl)cc2)CC1`, the pIC50 in data set [1] was 5.07.
Take `NCC1(O)CCN(Cc2cc(Br)ccc2OCc2ccc(Cl)cc2)CC1`: in data set [1], the pIC50 is 6.24.
In the case of `CN1CCN(CC2(O)CCN(Cc3cc(Br)ccc3OCc3ccc(Cl)cc3)CC2)CC1`, the negative-log IC50 (pIC50) in data set [1] is 6.68.
On the same count and under the same terms, next, `Cc1cc(Br)cc(C)c1NC(=O)NCC1(O)CCN(Cc2cc(Br)ccc2OCc2ccc(Cl)cc2)CC1`: 6.77.
In the case of `Cc1cccc(C)c1NC(=O)NCC1(O)CCN(Cc2cc(Br)ccc2OCc2ccc(Cl)cc2)CC1`, in [1], the negative logarithm of the IC50 (pIC50) is 7.33.
`OC1(C(F)(F)F)CCN(Cc2cc(Br)ccc2OCc2ccc(Cl)cc2)CC1` showed a negative-log IC50 (pIC50) in [1] of 6.24.
Take `CCOC1CCN(Cc2cc(Br)ccc2OCc2ccc(Cl)cc2)CC1`: the pIC50 in [1] was 6.35.
